Most compounds without a hit are left out; they make up all but 6.4% or so of the library.
Jurkat tox 60K – reduces viability or proliferation of Jurkat cells; AID 463; inhibition, % at 4 µM; Jurkat E6.1 viability, ATP luminescence, 48 h; hit rate 1.2% among 56,000;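 active = inhibition above the mean inhibition of all tested compounds plus 3 SD, cut at about 28% in these data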
Lung fibro prol – blocks proliferation of human lung fibroblasts. LL 47 human lung fibroblast viability, ATP luminescence; stronger effect = lower value. viability, % at 10 µM. hit rate 1.1% among 85,000;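 active = viability at or below 50% in the single dose screen; inactive = viability above 50%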;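 note: compound exposure lasted 72 h before the ATP readout; 100% = median luminescence of untreated cell-only wells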
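Times – overnight cell rest, 72 h compound treatment at 37 °C · Test system – human lung fibroblast line LL 47, low passage · Amount – 1,150 cells in each well · Controls – cell-only wells, no compound · Doses – 0.1% DMSO in all compound wells · Measured by – CellTiter-Glo luminescence · Buffer or medium – IMEM plus 15% FBS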
H69AR inhibit – growth inhibitors of human H69AR lung tumor cells | H69AR lung tumor viability, ATP luminescence, 72 h; stronger effect = lower value | AID 598 | hit rate 6% among 85,000 | viability, % at 10 µM;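 active = viability at or below 40%; inactive = viability above 40%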;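 note: multidrug resistant small cell line overexpressing MRP-1 efflux transporter; 100% = mean luminescence of untreated control wells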
HUVEC prolif 384 – human endothelial cell proliferation inhibition | HUVEC proliferation, CellTiter-Glo luminescence, 72 h; stronger effect = lower value | viability, % at 10 µM (by protocol) | hit rate 1.1% among 86,000;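 active = viability at or below 30%; inactive = viability above 30%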;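 note: 100% = median luminescence of DMSO-only cell control wells on each plate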
* hit, by the source's call; . = no result given.

SMILES	Jurkat tox 60K	Lung fibro prol	H69AR inhibit	HUVEC prolif 384
COc1ccc(CNC(=O)C(c2ccc(C)o2)N(Cc2cccs2)C(=O)Cc2cccs2)cc1 (configuration not stated)	.	96	24*	71
Fc1ccc(-c2cc3nc4c(c(N5CCOCC5)n3n2)CCCC4)cc1	8	80	35*	53
CS(=O)(=O)c1nc(-c2ccccc2)cc(-c2ccccc2)c1C#N	.	40*	1.5*	39
O=C(C1COc2ccccc2O1)N1CCN(c2ccccc2)CC1 (configuration not stated)	4	96	101	106
CCOc1ccc2nc(NC(=O)CSc3nc4c(c(=O)n(C)c(=O)n4C)n3C(C)C)sc2c1	0	100	30*	8.9*
c1ccc(-c2cccc(-c3ccccn3)n2)nc1	87*	29*	8.8*	10*
Cn1c(=O)c2c(nc(NCCCO)n2CCc2ccccc2)n(C)c1=O	.	103	87	105
S=C(NN=C1C2CC3CC(C2)CC1C3)Nc1ccccc1	.	81	81	88
O=C(C1CCC1)N1CCc2cc(S(=O)(=O)NCCN3CCN(c4ccccc4F)CC3)ccc21	5	111	83	86
O=C(NC1CCCCCC1)c1c(O)c2cccc3c2n(c1=O)CCC3	-1	107	77	103
CCOC(=O)CC(=O)CSc1nc2c(cc1C#N)CCC2	.	101	35*	76
Cc1ccn2c(-c3csc(NCc4ccccc4)n3)c(C)nc2c1	.	85	22*	63
CC(C)Cc1nc2oc3c(NCCCN4CCOCC4)ncnc3c2c2c1CCC2	.	94	55	75
COc1ccc(-c2cc(C(F)(F)F)nc(N3CCN(c4ccc(F)cc4)CC3)n2)cc1OC	.	94	17*	68
O=C(C1CCCN(Cc2ccccc2Br)C1)N1CCCCC1 (configuration not stated)	8	94	92	107
Cc1cccc(Cc2c(C)nc3nc(SCC(=O)NCc4ccco4)nn3c2C)c1	.	89	51	76
CCOC(=O)C1=C(C)NC(=O)NC1c1ccc2c(c1)OCCO2 (configuration not stated)	4	101	84	96
O=C(NNC1=C(C(=O)C(F)(F)F)CCC1)c1cccc(O)c1	.	81	77	86
Cc1ccc(C(C#N)c2ccc(C(=O)c3ccc(F)cc3)cc2)cc1 (configuration not stated)	.	104	96	17*
c1ccc(-c2nc(N3CCOCC3)c3ccccc3n2)nc1	0	86	26*	89
CN(C)S(=O)(=O)c1ccc(S(=O)(=O)N(Cc2ccccn2)Cc2ccco2)cc1	4	.	.	.
c1ccc(-c2nnc(-c3ccccn3)nn2)nc1	.	100	44	80
COc1ccccc1NC(=O)CSC(N)=O	.	89	28*	56
Cc1cccc(-n2c(O)c(C=NCCCN3CCOCC3)c3ccccc3c2=O)c1	-1	98	.	84
O=C(NC1CCCCC1)N(CCN1CCOCC1)Cc1cc2cc3c(cc2[nH]c1=O)OCCO3	-6	87	80	85
SMILES	Jurkat tox 60K	Lung fibro prol	H69AR inhibit	HUVEC prolif 384
Cn1c(=O)c2c(nc(CN3CCN(Cc4ccccc4)CC3)n2Cc2ccc(Cl)cc2)n(C)c1=O	2	45*	10*	70
Cc1ccc2c(C)ccc(O)c2n1	.	89	29*	17*
CCn1cc(C(=O)NCc2cccc(F)c2)c(=O)c2cc(F)c(N3CCN(C(=O)c4ccco4)CC3)cc21	.	89	16*	63
Oc1ccc2c(c1)oc1cc(O)ccc12	22	76	5.2*	57
CCSc1nnc(NC(=O)C(CC)(C(F)(F)F)C(F)(F)F)s1	.	95	36*	73
CN(CC(=O)NCc1ccco1)S(=O)(=O)c1cccc2cccnc12	-12	93	89	106
COc1ccccc1CC(=O)N1CCCc2ccccc21	.	98	105	97
CN(C)C(=O)CCc1nc2sc3c(c2c(=O)[nH]1)CCCC3	.	104	91	101
Cc1nc(NCc2ccc3c(c2)OCO3)c2nnn(Cc3ccccc3)c2n1	-2	47*	53	50
CN1CCN(C(=O)C2CC(c3c(F)cccc3Cl)=NO2)CC1 (configuration not stated)	-3	101	108	102
CCCN1C(=O)C(O)(CC(=O)c2cccc(OC)c2)c2ccccc21 (configuration not stated)	-5	92	28*	85
CCCCN(CCCC)S(=O)(=O)c1ccc(C(=O)Nc2nnc(COC)o2)cc1	18	67	27*	34
Cc1nc(NC(=O)c2ccccc2)sc1-c1csc(NCc2ccco2)n1	6	88	18*	67
Cc1cc(C)c2ccc(C(=O)O)nc2c1O	.	93	38*	83
CCCC1(c2ccccc2)NC(=O)N(CC(=O)Nc2sc(-c3ccccc3)cc2C(=O)OCC)C1=O (configuration not stated)	.	22*	34*	22*
c1ccc2c(-c3nc4ncccc4o3)cccc2c1	2	92	72	71
On1onc2c3cc(-c4ccccc4)nc3ccc21	98*	23*	6.0*	40
Cc1ccnc(NC(=O)CCC(=O)N(CC(=O)NCC2CCCO2)Cc2ccc(F)cc2)c1 (configuration not stated)	2	90	97	91
CC(C)(CNC(=O)c1cccs1)CNC(=O)c1cccs1	-4	89	88	98
Cc1c(SCCO)c(=O)[nH]c2cc3c(cc12)OCO3	.	99	104	99
CCc1nc2ccccc2c(C(=O)OCC(=O)Nc2ccc(S(=O)(=O)N3CCOCC3)cc2)c1C	7	90	28*	77
CCOC(=O)c1c(=O)n(O)c2ccc(OC)cc2[n+]1[O-]	.	102	87	100
O=C1c2sc3nc4c(c(=O)n3c2C(=O)N1c1ccccc1)CCC4	1	90	35*	98
COc1ccc(N2CCN(c3nc4c(c(=O)[nH]c(=O)n4C)n3Cc3ccccc3Cl)CC2)cc1	4	95	77	87
O=C(Cc1cccs1)N1CCCC(c2nc3c(nnn3Cc3cccc(Cl)c3)c(=O)[nH]2)C1 (configuration not stated)	6	99	74	83
SMILES	Jurkat tox 60K	Lung fibro prol	H69AR inhibit	HUVEC prolif 384
Cc1cnnc2ccc3c(no[n+]3[O-])c12	.	107	33*	102
COc1ccc(NC(=O)Cn2nnc(-c3ccccc3NC(=O)c3cccs3)n2)cc1	-2	.	7.5*	32
Cc1cccc(C)c1NC1=NC(=S)N(c2ccccc2)C12CCOC(C)(C)C2 (configuration not stated)	.	87	34*	90
Cc1cc(C)c(C(=O)CSc2nnc(-c3ccccc3Br)o2)cc1C	1	94	72	62
CCOC(=O)c1c(CN2CCCCC2)oc2ccc(O)cc12	-2	96	72	93
CN1CCc2c(sc3c2C(=O)NC(c2cccc(OC(=O)c4cccs4)c2)N3)C1 (configuration not stated)	1	.	.	.
COc1ccccc1C(=O)N1CCN(c2cccc(C(F)(F)F)c2)CC1	82*	63	15*	63
CCn1c2ccccc2c2cc(NC(=O)CSc3nnc(-c4ccc(OC)c(OC)c4)n3N)ccc21	.	107	22*	83
CC1CCCCN1C(=O)CSc1nnc(-c2c[nH]c3ccccc23)o1 (configuration not stated)	-8	101	22*	102

Bioassay records: PubChem BioAssay, several laboratories
